Source: the M2OR odorant receptor database
Numbering of substitutions follows the chain as printed.

What was measured:
Conditions in all cases: stereoisomer not certain
[1] = target: T1, OR6B3 (Homo sapiens) (UniProt Q8NGW1)
T1 sequence (whole entry): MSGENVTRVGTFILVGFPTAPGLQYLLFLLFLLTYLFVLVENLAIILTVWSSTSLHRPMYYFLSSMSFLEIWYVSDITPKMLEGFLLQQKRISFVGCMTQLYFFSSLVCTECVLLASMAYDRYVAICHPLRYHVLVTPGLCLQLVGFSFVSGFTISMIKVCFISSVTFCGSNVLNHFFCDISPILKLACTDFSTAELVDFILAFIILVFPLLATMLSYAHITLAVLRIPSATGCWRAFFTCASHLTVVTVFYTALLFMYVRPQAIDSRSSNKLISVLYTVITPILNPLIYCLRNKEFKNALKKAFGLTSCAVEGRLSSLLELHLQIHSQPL
Procedure, shortened: (§1)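 Each receptor–molecule pair is labelled responsive or non-responsive (inactive) according to whether the original authors judged the measured signal statistically different from baseline. The data were taken from the main text and supplementary material of published papers and checked for typos and inconsistencies. Assay methods differed by source, with transient luciferase assays in mammalian cell lines being common.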

[2] = tested on: T2, OR6B3 T48I R131C
T2 sequence (whole entry): T1 sequence (whole entry) with T48I, R131C
Procedure, shortened: as §1

[3] = target: T3, OR6C1 (Homo sapiens) (UniProt Q96RD1)
T3 sequence (whole entry): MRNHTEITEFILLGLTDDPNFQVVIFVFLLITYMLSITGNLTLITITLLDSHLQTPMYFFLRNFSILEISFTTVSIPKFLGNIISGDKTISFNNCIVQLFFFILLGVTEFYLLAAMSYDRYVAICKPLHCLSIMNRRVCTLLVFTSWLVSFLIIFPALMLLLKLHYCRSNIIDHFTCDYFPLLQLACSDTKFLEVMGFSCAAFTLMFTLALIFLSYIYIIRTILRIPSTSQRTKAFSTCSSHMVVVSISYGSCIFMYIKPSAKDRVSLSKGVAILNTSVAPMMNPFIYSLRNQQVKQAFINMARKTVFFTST
Procedure, shortened: as §1

[4] = tested on: T4, OR6C1 C130Y H165D V246I
T4 sequence (whole entry): T3 sequence (whole entry) with C130Y, H165D, V246I
Procedure, shortened: as §1

[5] = target: T5, OR6C2 (Homo sapiens) (UniProt Q9NZP2)
T5 sequence (whole entry): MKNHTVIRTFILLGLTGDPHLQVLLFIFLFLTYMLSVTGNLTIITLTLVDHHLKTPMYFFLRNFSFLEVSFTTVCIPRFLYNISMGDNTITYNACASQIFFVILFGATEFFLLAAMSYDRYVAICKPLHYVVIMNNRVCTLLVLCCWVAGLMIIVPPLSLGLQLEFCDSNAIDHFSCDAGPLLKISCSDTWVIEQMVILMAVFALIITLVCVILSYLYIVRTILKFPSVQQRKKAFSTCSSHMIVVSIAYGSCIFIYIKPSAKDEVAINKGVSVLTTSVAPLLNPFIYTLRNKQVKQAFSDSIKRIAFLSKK
Procedure, shortened: as §1

[6] = target: T6, OR6C3 (Homo sapiens) (UniProt Q9NZP0)
T6 sequence (whole entry): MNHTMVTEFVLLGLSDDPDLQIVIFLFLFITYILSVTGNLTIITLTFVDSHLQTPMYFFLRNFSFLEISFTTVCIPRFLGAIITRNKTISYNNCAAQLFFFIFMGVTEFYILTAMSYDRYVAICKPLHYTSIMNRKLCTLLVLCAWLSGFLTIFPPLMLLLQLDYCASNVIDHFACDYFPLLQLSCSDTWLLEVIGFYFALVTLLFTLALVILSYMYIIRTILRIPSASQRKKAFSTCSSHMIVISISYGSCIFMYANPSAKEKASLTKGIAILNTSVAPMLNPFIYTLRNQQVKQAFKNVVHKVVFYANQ
Procedure, shortened: as §1

[7] = target: T7, OR6C4 (Homo sapiens) (UniProt Q8NGE1)
T7 sequence (whole entry): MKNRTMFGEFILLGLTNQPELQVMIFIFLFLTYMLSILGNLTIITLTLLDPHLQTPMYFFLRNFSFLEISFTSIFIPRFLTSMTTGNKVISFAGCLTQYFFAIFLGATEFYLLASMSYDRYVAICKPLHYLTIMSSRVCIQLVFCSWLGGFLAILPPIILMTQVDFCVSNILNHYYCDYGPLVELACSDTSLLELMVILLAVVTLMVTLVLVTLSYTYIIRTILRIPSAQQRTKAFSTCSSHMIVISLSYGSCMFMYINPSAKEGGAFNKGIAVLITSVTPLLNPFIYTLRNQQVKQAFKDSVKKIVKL
Procedure, shortened: as §1

[8] = tested on: T8, OR6C4
T8 sequence (whole entry): T7 sequence (whole entry) with I37V
Procedure, shortened: as §1

[9] = target: T9, OR6C6 (Homo sapiens) (UniProt A6NF89)
T9 sequence (whole entry): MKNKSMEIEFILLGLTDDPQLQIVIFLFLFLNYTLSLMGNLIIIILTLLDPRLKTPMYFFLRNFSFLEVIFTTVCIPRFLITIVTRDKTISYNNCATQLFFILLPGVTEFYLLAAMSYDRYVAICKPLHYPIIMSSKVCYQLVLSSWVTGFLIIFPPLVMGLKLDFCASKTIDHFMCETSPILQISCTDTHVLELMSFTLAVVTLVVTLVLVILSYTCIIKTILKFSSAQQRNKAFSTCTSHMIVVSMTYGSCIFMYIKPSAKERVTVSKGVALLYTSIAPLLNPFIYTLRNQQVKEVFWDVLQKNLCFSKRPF
Procedure, shortened: as §1

[10] = tested on: T10, OR6C6 M6I
T10 sequence (whole entry): T9 sequence (whole entry) with M6I
Procedure, shortened: as §1

Measured: odorant receptor agonist call;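 also: active if original authors judged signal statistically different from baseline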

CCC1OC(C)=C(O)C1=O (configuration not stated)
inactive: all assays above

CC1CCCCCCCCCCCCC(=O)C1 (configuration not stated)
inactive: [1] | [3] | [5] | [6] | [7] | [9]

Cc1cnc(C)c(C)n1
inactive: all assays above

CC(CO)CS (configuration not stated)
inactive: [1] | [3] | [5] | [6] | [7] | [9]

CCCCC(S)C(C)CO (configuration not stated)
inactive: [1] | [3] | [5] | [6] | [7] | [9]

CCC(S)C(C)CO (configuration not stated)
inactive: [1] | [3] | [5] | [6] | [7] | [9]

CCCC(S)CCOC(C)=O (configuration not stated)
inactive: all assays above

CC1=NC(C)C(C)S1 (configuration not stated)
inactive: all assays above

CC1=C(O)C(=O)OC1C (configuration not stated)
inactive: all assays above

CC1=C(O)C(=O)C(C)O1 (configuration not stated)
inactive: all assays above

CC(=O)c1c(C)c([N+](=O)[O-])c(C(C)(C)C)c([N+](=O)[O-])c1C
inactive: [1] | [3] | [5] | [6] | [7] | [9]

CCCCCC(=O)C(C)C(C)=O (configuration not stated)
inactive: [1] | [3] | [5] | [6] | [7] | [9]

CCCCCCC=CCCC=O
inactive: all assays above

CCCCCC(S)C(C)CO (configuration not stated)
inactive: [1] | [3] | [5] | [6] | [7] | [9]

CCC1OC(=O)C(O)=C1C (configuration not stated)
inactive: all assays above
